Data published in ChEMBL document CHEMBL4342473, “Lead Optimization of Benzoxazolone Carboxamides as Orally Bioavailable and CNS Penetrant Acid Ceramidase Inhibitors” (J Med Chem, 2020).
Calls of active or inactive are those of the source. No cut-off for these calls is given here.

How the values were obtained:
[1] = biological target: T1, Sphingomyelin phosphodiesterase (Homo sapiens) (UniProt P17405); experiment: Inhibition of human full length ASM at 1 to 10 uM using HMU-PC as fluorogenic substrate incubated for 45 mins by fluorescence based assay
T1 sequence (whole entry): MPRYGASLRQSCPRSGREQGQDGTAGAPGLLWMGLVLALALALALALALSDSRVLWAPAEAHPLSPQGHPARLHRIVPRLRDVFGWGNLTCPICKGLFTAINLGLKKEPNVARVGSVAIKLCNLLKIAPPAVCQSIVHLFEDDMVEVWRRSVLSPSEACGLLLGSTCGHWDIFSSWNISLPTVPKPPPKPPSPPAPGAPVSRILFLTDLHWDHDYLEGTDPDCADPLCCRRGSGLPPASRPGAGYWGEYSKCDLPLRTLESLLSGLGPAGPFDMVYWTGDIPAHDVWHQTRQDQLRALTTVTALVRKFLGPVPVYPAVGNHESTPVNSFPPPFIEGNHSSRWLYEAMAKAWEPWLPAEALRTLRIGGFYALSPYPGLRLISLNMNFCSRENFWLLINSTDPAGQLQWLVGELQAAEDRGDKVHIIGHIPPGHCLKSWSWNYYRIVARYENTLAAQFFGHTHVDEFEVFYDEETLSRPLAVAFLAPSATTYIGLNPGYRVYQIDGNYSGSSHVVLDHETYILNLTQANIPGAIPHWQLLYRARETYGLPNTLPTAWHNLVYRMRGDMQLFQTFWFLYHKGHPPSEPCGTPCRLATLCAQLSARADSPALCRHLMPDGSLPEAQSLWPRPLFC

[2] = biological target: T2, Acid ceramidase (Homo sapiens) (UniProt Q13510); experiment: Inhibition of acid ceramidase in human SH-SY5Y cells using N-lauroyl ceramide as substrate measured after 3 hrs by LC/MS analysis; format: cell-based
T2 sequence (whole entry): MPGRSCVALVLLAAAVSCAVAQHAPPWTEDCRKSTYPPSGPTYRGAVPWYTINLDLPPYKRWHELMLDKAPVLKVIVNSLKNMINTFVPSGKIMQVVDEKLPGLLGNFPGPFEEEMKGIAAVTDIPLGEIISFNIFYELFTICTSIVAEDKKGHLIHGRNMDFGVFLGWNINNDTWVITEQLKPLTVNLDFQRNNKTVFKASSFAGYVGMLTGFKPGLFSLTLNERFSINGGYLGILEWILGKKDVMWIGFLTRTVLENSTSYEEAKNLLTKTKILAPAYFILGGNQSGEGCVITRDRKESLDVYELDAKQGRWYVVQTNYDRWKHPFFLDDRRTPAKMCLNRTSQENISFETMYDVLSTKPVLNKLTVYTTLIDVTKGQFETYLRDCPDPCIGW
How it was run: (§1)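 SH-SY5Y neuroblastoma cells exposed 3 h to 1, 2.5, 5 and 10 μM; AC activity by LC/MS-based assay; ceramide species, sphingosine, SM and HexCer (d18:1/16:0) quantified by LC/MS; means ± S.E.M. of at least six determinations, experiment repeated twice.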

[3] = biological target: T2, Acid ceramidase (Homo sapiens); experiment: Inhibition of acid ceramidase in human SH-SY5Y cells assessed as increase in intracellular accumulation of Cer (d18:1/16:0) measured after 3 hrs by LC/MS analysis; format: cell-based; how it was run: as §1
[4] = biological target: T2, Acid ceramidase (Homo sapiens); experiment: Inhibition of acid ceramidase in human SH-SY5Y cells assessed as increase in intracellular accumulation of Cer (d18:0/16:0) at 10 uM measured up to 6 hrs by LC/MS analysis; format: cell-based
How it was run: (§2)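 Human neuroblastoma SH-SY5Y cells incubated with compound at 10 μM for 30 min, 1 h, 3 h and 6 h; AC activity by LC/MS-based activity assay; Cer (d18:0/16:0), Cer (d18:1/16:0), sphingosine, SM (d18:1/16:0) and HexCer (d18:1/16:0) quantified by LC/MS.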

[5] = biological target: T2, Acid ceramidase (Homo sapiens); experiment: Inhibition of acid ceramidase in human SH-SY5Y cells assessed as decrease in sphingosine level at 10 uM measured up to 6 hrs by LC/MS analysis; format: cell-based; how it was run: as §2
[6] = biological target: T2, Acid ceramidase (Homo sapiens); experiment: Inhibition of acid ceramidase in human SH-SY5Y cells assessed as change in intracellular accumulation of SM (d18:1/16:0) up to 10 uM measured after 3 hrs by LC/MS analysis; format: cell-based; how it was run: as §1
[7] = biological target: T2, Acid ceramidase (Homo sapiens); experiment: Inhibition of acid ceramidase in human SH-SY5Y cells assessed as change in intracellular accumulation of HexCer (d18:1/16:0) up to 10 uM measured after 3 hrs by LC/MS analysis; format: cell-based; how it was run: as §1
[8] = Toxicity in C57BL/6 mouse assessed as clinical abnormalities at 20 to 120 mg/kg, ip administered for 4 days; format: organism-based; conditions: in vivo, 96 h
Mus musculus = experiment: Neuroprotective activity in ip dosed Twitcher mouse model of Krabbe's disease assessed as reduction in GalSph (d18:1) level in brain administered once daily for 20 days measured 1 hr post-last dose by MS analysis; format: functional, organism-based
How it was run: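 Twitcher mice dosed i.p. at 30 or 90 mg kg–1 once daily for 20 days from postnatal day 10; sacrificed 1 h after last dose; brain GalSph (d18:1) measured; N = 3 males + 3 females per group.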

[9] = Unbound plasma concentration in C57BL/6J/129SvEV mouse model of Gaucher's disease at 90 mg/kg, ip administered once daily for 14 days measured 1 hr post last dose; format: ADME, organism-based; conditions: in vivo
How it was run: (§3)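 4L;C* mice dosed i.p. once daily for 14 days, killed 1 h after last dose (day 14); plasma and brain drug levels measured; unbound concentrations from plasma and brain unbound fractions (mean of two technical replicates); N = 4–8, mixed sexes.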

[10] = Unbound drug level in brain of C57BL/6J/129SvEV mouse model of Gaucher's disease at 30 mg/kg, ip administered once daily for 14 days measured 1 hr post-last dose; format: ADME, organism-based; conditions: in vivo; how it was run: as §3
[11] = Ratio of unbound drug level in brain of twitcher mouse model of Krabbe's disease at 90 mg/kg,ip administered once daily for 20 days measured 1 hr post-last dose to EC50 for inhibition of acid ceramidase in Krabbe's disease patient-derived primary fibroblasts; format: organism-based; conditions: in vivo
How it was run: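 Twitcher mice (3 males + 3 females per group) got 30 or 90 mg kg–1 i.p. once daily for 20 days from postnatal day 10 and were sacrificed 1 h after the day-20 dose. Plasma and brain levels were measured, and unbound brain level came from brain fraction unbound (two technical replicates). The EC50 was from Krabbe patient primary fibroblasts exposed 2 h to a concentration series (two independent experiments, duplicates).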

In the case of `CC(C)CNC(=O)n1c(=O)oc2cc(C3CCN(C)CC3)ccc21`, the inhibition [1] is reported as “inactive”, the inhibition [2] is reported as “Dose-dependent effect” and the inhibition [3] is reported as “Dose-dependent effect”. The inhibition [4] was “Active”, the inhibition [5] was “Active” and the inhibition [6] was “inactive”. For the same compound, the inhibition [7] was “inactive”, the Activity [8] was “Non-Toxic” and the Activity (Mus musculus) was “Dose-dependent effect”. For the same compound, the “Cp(f)” value [9] was 2320 nM, the “Drug uptake(free)” value [10] was 0.77 µM and the Ratio [11] was 5.2.
